Converted amounts (≈) assume the structure as drawn.
Assays:
Staphylococcus aureus [1] = assay: Minimum inhibitory concentration against Staphylococcus aureus 887; type: functional
Method in brief: (§1)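 Agar dilution per NCCLS in BB2 agar + 1% Isovitalex + 7.5% sheep blood + menadione, compound added to melted medium at 50 °C. About 10⁴ CFU/spot from diluted overnight cultures, multipoint-inoculated.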

Streptococcus pyogenes = assay: Minimum inhibitory concentration against Streptococcus pyogenes b15; conditions: Streptococcus pyogenes; read-out: MIC
Micrococcus luteus = assay: Minimum inhibitory concentration against Micrococcus luteus ATCC 8340; type: functional; method in brief: as §1
[2] = biological target: DNA gyrase (Escherichia coli) (UniProt P0AES6+P0AES4)
Staphylococcus aureus [3] = assay: Minimum inhibitory concentration against Staphylococcus aureus ATCC 25923; type: functional
Method in brief: (§2)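 NCCLS agar dilution on Mueller–Hinton agar, compound incorporated into melted medium at 50 °C. Inoculum about 10⁴ CFU/spot from diluted overnight cultures, multipoint-applied.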

Staphylococcus aureus [4] = assay: Minimum inhibitory concentration against Staphylococcus aureus Smith; type: functional; method in brief: as §2
Neisseria meningitidis = assay: Minimum inhibitory concentration against Neisseria meningitides 69480; type: functional; method in brief: as §1
[5] = test system: Stenotrophomonas maltophilia; assay: Minimum inhibitory concentration against Xanthomonas maltophilia AC739; type: functional; method in brief: as §2
Escherichia coli = assay: Minimum inhibitory concentration against Escherichia coli 25922; type: functional; method in brief: as §2
[6] = test system: Staphylococcus epidermidis; assay: Minimum inhibitory concentration against Staphylococcus epidermidis 16/2; type: functional; method in brief: as §2
Enterococcus faecalis = assay: Minimum inhibitory concentration against Enterococcus faecalis 6; type: functional; method in brief: as §2
[7] = Staphylococcus aureus, ATCC 25923, read-out: MIC
[8] = Staphylococcus aureus, read-out: MIC

SMILES | MIC (Micrococcus luteus) [µg/mL] | MNEC [2] [µg/mL] | MIC (Neisseria meningitidis) [µg/mL] | also measured
COc1cc(O)c2c(c1C)C(=O)OC[C@H](NC(=O)OC(C)(C)C)C(=O)N[C@H](C(=O)O)CSC2 | > 64 | 10 |  | MIC (Staphylococcus aureus [1]): > 64 µg/mL; MIC (Streptococcus pyogenes): > 64 µg/mL
COC(=O)[C@@H]1CSCc2cccc(C)c2C(=O)OCC(NC(=O)OC(C)(C)C)C(=O)N1 (stereo not given in full) |  | > 1 |  | 
COC(=O)[C@@H]1CSCc2ccccc2C(=O)OCC(NC(=O)OC(C)(C)C)C(=O)N1 (stereo not given in full) |  | > 1 |  | 
COc1cc(O)c2c(c1C)C(=O)O[C@H](CO)CC/C(S)=N/[C@H](c1nc(C)no1)CSC2 |  | 0.01 |  | 
COC(=O)[C@@H]1CSCc2c(O)cc(OC)c(C)c2C(=O)OCCC/C(S)=N/1 |  | 0.4 |  | MIC (Staphylococcus aureus [3]; [7]): 4 µg/mL (≈ 9.67 µM); MIC (Staphylococcus aureus [4]; [8]): 2 µg/mL (≈ 4.84 µM)
COC(=O)[C@@H]1CSCc2c(O)cc(O)c(C)c2C(=O)OCC(NC(=O)[C@@H]2C(O)CCN2C(=O)OC(C)(C)C)C(=O)N1 (stereo not given in full) | 8 (≈ 13.4 µM) | 0.05 | 64 (≈ 107 µM) | MIC (Staphylococcus aureus [1]): > 64 µg/mL; MIC (Streptococcus pyogenes): 32 µg/mL (≈ 53.5 µM)
COC(=O)[C@@H]1CSCc2c(O)cc(O)cc2C(=O)OCC(NC(=O)OC(C)(C)C)C(=O)N1 (stereo not given in full) | 128 (≈ 272 µM) | 0.5 | 128 (≈ 272 µM) | 
COC(=O)[C@@H]1CSCc2c(O)cc(OC)c(C)c2C(=O)OC/C(S)=N/1 |  | 0.2 |  | MIC (Staphylococcus aureus [3]; [7]): > 64 µg/mL; MIC (Staphylococcus aureus [4]; [8]): > 64 µg/mL
COC(=O)[C@@H]1CSCc2c(O)cc(OC)c(C)c2C(=O)OCCCCCCCC/C(S)=N/1 |  | > 1 |  | 
COC(=O)[C@@H]1CSCc2c(O)cc(O)c(C)c2C(=O)OCCC(=O)N1 | 16 (≈ 43.3 µM) | 0.25 | 32 (≈ 86.6 µM) | 
COC(=O)[C@@H]1CSCc2c(O)cc(O)c(C)c2C(=O)OC[C@H](NC(C)=O)C(=O)N1 | 128 (≈ 300 µM) | 0.4 | 32 (≈ 75 µM) | MIC (Staphylococcus aureus [1]): > 64 µg/mL; MIC (Streptococcus pyogenes): > 64 µg/mL
COC(=O)[C@@H]1CSCc2c(O)cc(O)c(C)c2C(=O)OC[C@H](NC(=O)OC(C)(C)C)C(=O)N1 | 128 (≈ 264 µM) | 10 | 128 (≈ 264 µM) | 
COC(=O)[C@@H]1CSCc2c(O)cc(OC)c(C)c2C(=O)OCCCCCC(=O)N1 |  | 2 |  | MIC (Staphylococcus aureus [3]; [7]): > 64 µg/mL; MIC (Staphylococcus aureus [4]; [8]): 32 µg/mL (≈ 75.2 µM)
COc1cc(O)c2c(c1C)C(=O)OC[C@H](NC(=O)OC(C)(C)C)C(=O)N[C@H](CO)CSC2 | 64 (≈ 136 µM) | 2.5 | 64 (≈ 136 µM) | MIC (Staphylococcus aureus [1]): > 64 µg/mL; MIC (Streptococcus pyogenes): 64 µg/mL (≈ 136 µM)
COC(=O)[C@@H]1CSCc2c(O)cc(OC)c(C)c2C(=O)OCCCC(=O)N1 |  | 2 |  | MIC (Staphylococcus aureus [3]; [7]): 64 µg/mL (≈ 161 µM); MIC (Staphylococcus aureus [4]; [8]): 32 µg/mL (≈ 80.5 µM)
COc1cc(O)c2c(c1C)C(=O)O[C@H](CO)C/C(S)=N/[C@H](c1nc(C)no1)CSC2 |  | 0.01 |  | 
Cc1c(O)cc(O)c2c1C(=O)OCCC(=O)NCCSC2 | > 128 | 20 |  | 
COC(=O)[C@@H]1CSCc2c(O)cc(OC)c(C)c2C(=O)OCCCCC/C(S)=N/1 |  | 0.5 |  | MIC (Staphylococcus aureus [3]; [7]): 32 µg/mL (≈ 72.5 µM); MIC (Staphylococcus aureus [4]; [8]): 16 µg/mL (≈ 36.2 µM)
COC(=O)[C@@H]1CSCc2c(O)cc(O)c(C)c2C(=O)OCC(NC(=O)CCO)C(=O)N1 (stereo not given in full) | 16 (≈ 35.1 µM) | 0.2 |  | MIC (Staphylococcus aureus [1]): > 64 µg/mL; MIC (Streptococcus pyogenes): > 64 µg/mL
COC(=O)[C@@H]1CSCc2c(O)cc(OC)c(C)c2C(=O)OC[C@H](C)C(=O)N1 | 16 (≈ 40.3 µM) | 0.4 | 8 (≈ 20.1 µM) | MIC (Staphylococcus aureus [1]): 16 µg/mL (≈ 40.3 µM); MIC (Streptococcus pyogenes): 16 µg/mL (≈ 40.3 µM)
COC(=O)[C@@H]1CSCc2c(O)cc(OC)c(C)c2C(=O)OCCCCCCCCC(=O)N1 |  | > 1 |  | 
COC(=O)[C@@H]1CSCc2c(O)cc(OC)c(C)c2C(=O)OC[C@@H](C)C(=O)N1 | 64 (≈ 161 µM) | 4 | 64 (≈ 161 µM) | MIC (Staphylococcus aureus [1]): > 64 µg/mL; MIC (Streptococcus pyogenes): > 64 µg/mL

SMILES | MIC (Micrococcus luteus) [µg/mL] | MNEC [2] [µg/mL] | MIC (Neisseria meningitidis) [µg/mL] | also measured
COC(=O)[C@@H]1CSCc2c(O)cc(O)c(C)c2C(=O)OC[C@@H](NC(=O)OC(C)(C)C)C(=O)N1 | 128 (≈ 264 µM) | 1 | 32 (≈ 66 µM) | 
COC(=O)[C@@H]1CSCc2c(O)ccc(C)c2C(=O)OCC(NC(=O)OC(C)(C)C)C(=O)N1 (stereo not given in full) | 32 (≈ 68.3 µM) | 1 |  | 
COC(=O)[C@@H]1CSCc2c(O)cc(OC)c(C)c2C(=O)OCCCC/C(S)=N/1 |  | 0.01 |  | MIC (Streptococcus pyogenes): 1 µg/mL (≈ 2.34 µM); MIC [5]: 8 µg/mL (≈ 18.7 µM); MIC (Staphylococcus aureus [3]): 0.5 µg/mL (≈ 1.17 µM); MIC (Staphylococcus aureus [3]; [7]): 0.5 µg/mL (≈ 1.17 µM); MIC (Escherichia coli): > 64 µg/mL; MIC (Staphylococcus aureus [4]): 0.25 µg/mL (≈ 0.585 µM); MIC (Staphylococcus aureus [4]; [8]): 0.25 µg/mL (≈ 0.585 µM); MIC [6]: < 0.12 µg/mL; MIC (Enterococcus faecalis): 1 µg/mL (≈ 2.34 µM)
COC(=O)[C@@H]1CSCc2c(OC)cc(O)c(C)c2C(=O)OCC(NC(=O)OC(C)(C)C)C(=O)N1 (stereo not given in full) | > 128 | > 1 | 128 (≈ 257 µM) | 
COC(=O)c1c(C)c(OC)cc(O)c1CSC[C@H](/N=C(/C)S)C(=O)OC |  | 0.2 |  | MIC (Staphylococcus aureus [3]; [7]): 16 µg/mL (≈ 39.8 µM); MIC (Staphylococcus aureus [4]; [8]): 8 µg/mL (≈ 19.9 µM)
COC(=O)[C@H]1CSCc2c(O)cc(O)c(C)c2C(=O)OC[C@H](NC(=O)OC(C)(C)C)C(=O)N1 | 128 (≈ 264 µM) | 4 | 128 (≈ 264 µM) | 
COC(=O)[C@@H]1CSCc2c(O)cc(OC)c(C)c2C(=O)OCCCCCCC(=O)N1 |  | > 1 |  | MIC (Staphylococcus aureus [3]; [7]): > 64 µg/mL; MIC (Staphylococcus aureus [4]; [8]): > 64 µg/mL
COc1cc(O)c2c(c1C)C(=O)OC[C@H](NC(=O)OC(C)(C)C)C(=O)N[C@H](C(N)=O)CSC2 | 16 (≈ 33.1 µM) | 0.1 | 4 (≈ 8.27 µM) | MIC (Staphylococcus aureus [1]): > 64 µg/mL; MIC (Streptococcus pyogenes): 16 µg/mL (≈ 33.1 µM)
COC(=O)[C@@H]1CSCc2c(O)cccc2C(=O)OCC(NC(=O)[C@H](CO)NC(=O)OC(C)(C)C)C(=O)N1 (stereo not given in full) | 64 (≈ 118 µM) | 0.4 | 32 (≈ 59.1 µM) | 
COC(=O)[C@@H]1CSCc2c(O)cc(OC)c(C)c2C(=O)OCCCCCC/C(S)=N/1 |  | 0.5 |  | MIC (Staphylococcus aureus [3]; [7]): 16 µg/mL (≈ 35.1 µM); MIC (Staphylococcus aureus [4]; [8]): 16 µg/mL (≈ 35.1 µM)
COC(=O)[C@@H]1CSCc2c(O)cccc2C(=O)OCC(NC(=O)OC(C)(C)C)C(=O)N1 (stereo not given in full) | > 128 | > 1 |  | 
C=CCNC(=O)[C@@H]1CSCc2c(O)cc(OC)c(C)c2C(=O)OC[C@H](NC(=O)OC(C)(C)C)C(=O)N1 | 8 (≈ 15.3 µM) | 0.1 | 4 (≈ 7.64 µM) | MIC (Staphylococcus aureus [1]): 16 µg/mL (≈ 30.6 µM); MIC (Streptococcus pyogenes): 16 µg/mL (≈ 30.6 µM)
COC(=O)[C@@H]1CSCc2c(N)cccc2C(=O)OCC(NC(=O)[C@H](CO)NC(=O)OC(C)(C)C)C(=O)N1 (stereo not given in full) | > 128 | > 100 | > 128 | 
COC(=O)[C@@H]1CSCc2c(O)cc(O)c(C)c2C(=O)OCC(NC(=O)[C@H]2C(O)CCN2C(=O)OC(C)(C)C)C(=O)N1 (stereo not given in full) | 128 (≈ 214 µM) | 1 |  | MIC (Staphylococcus aureus [1]): > 64 µg/mL
Cc1c(O)cc(O)c2c1C(=O)OCC(NC(=O)OC(C)(C)C)C(=O)NCCSC2 (stereo not given) | 32 (≈ 75 µM) | 1 |  | 
COc1cc(O)c2c(c1C)C(=O)CCCCC/C(S)=N/[C@H](c1nc(CNC(C)C)no1)CSC2.Cl |  | 0.002 |  | 
COC(=O)[C@@H]1CSCc2c(O)cc(O)c(C)c2C(=O)OC[C@H](NC(=O)[C@@H]2CCCN2C(=O)OC(C)(C)C)C(=O)N1 | 64 (≈ 110 µM) | 2.5 |  | MIC (Staphylococcus aureus [1]): > 64 µg/mL; MIC (Streptococcus pyogenes): > 64 µg/mL
COC(=O)c1c(C)c(OC)cc(O)c1CSC[C@H](NC(C)=O)C(=O)OC |  | 2 |  | MIC (Staphylococcus aureus [3]; [7]): > 64 µg/mL; MIC (Staphylococcus aureus [4]; [8]): > 64 µg/mL
COC(=O)[C@@H]1CSCc2c(O)cc(OC)c(C)c2C(=O)OCC(=O)N1 |  | > 1 |  | MIC (Staphylococcus aureus [3]; [7]): > 64 µg/mL; MIC (Staphylococcus aureus [4]; [8]): > 64 µg/mL
COc1cc(O)c2c(c1C)C(=O)OCCC/C(S)=N/[C@H](c1nc(C)no1)CSC2 |  | 0.004 |  | 
COC(=O)[C@@H]1CSCc2ccc(O)c(C)c2C(=O)OCC(NC(=O)OC(C)(C)C)C(=O)N1 (stereo not given in full) | > 128 | > 100 |  | 
COC(=O)[C@@H]1CSCc2c(O)cc(O)c(C)c2C(=O)OC[C@H](N)C(=O)N1 | > 64 | 1 |  | MIC (Staphylococcus aureus [1]): > 64 µg/mL

From ChEMBL document CHEMBL1149101, “New antibacterial agents derived from the DNA gyrase inhibitor cyclothialidine” (J Med Chem, 2004)
